Source: ChEMBL document CHEMBL3576771, “Molecular determinants of biased agonism at the dopamine D₂ receptor” (J Med Chem, 2015)

Tests used:
[1] = molecular target: D(1A) dopamine receptor (Homo sapiens, UniProt P21728); experiment: Displacement of [3H]SCH23390 from human dopamine D1 receptor transfected in HEK293 cells after 1 hr by scintillation counting analysis; type: cell-based
[2] = molecular target: D(1B) dopamine receptor (Homo sapiens, UniProt P21918); experiment: Displacement of [3H]SCH23390 from human dopamine D5 receptor transfected in HEK293 cells after 1 hr by scintillation counting analysis; type: cell-based
D(1B) dopamine receptor, sequence (P21918 whole entry): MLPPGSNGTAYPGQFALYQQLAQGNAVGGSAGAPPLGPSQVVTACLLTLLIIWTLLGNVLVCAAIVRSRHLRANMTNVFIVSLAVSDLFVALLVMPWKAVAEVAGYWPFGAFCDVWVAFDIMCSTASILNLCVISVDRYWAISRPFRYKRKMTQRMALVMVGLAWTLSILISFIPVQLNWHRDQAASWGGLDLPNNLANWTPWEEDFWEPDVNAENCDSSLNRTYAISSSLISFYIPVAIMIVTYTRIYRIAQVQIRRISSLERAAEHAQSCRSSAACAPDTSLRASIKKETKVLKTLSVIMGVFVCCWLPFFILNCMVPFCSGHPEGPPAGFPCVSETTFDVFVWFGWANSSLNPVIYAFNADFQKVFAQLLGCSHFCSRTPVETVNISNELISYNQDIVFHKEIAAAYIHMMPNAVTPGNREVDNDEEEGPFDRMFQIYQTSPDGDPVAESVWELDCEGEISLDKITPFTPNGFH

[3] = molecular target: T1, D(2) dopamine receptor (Homo sapiens, UniProt P14416); experiment: Displacement of [3H]spiperone from human dopamine D2L receptor transfected in CHO cells after 1 hr by scintillation counting analysis; type: cell-based
T1 sequence (P14416 whole entry): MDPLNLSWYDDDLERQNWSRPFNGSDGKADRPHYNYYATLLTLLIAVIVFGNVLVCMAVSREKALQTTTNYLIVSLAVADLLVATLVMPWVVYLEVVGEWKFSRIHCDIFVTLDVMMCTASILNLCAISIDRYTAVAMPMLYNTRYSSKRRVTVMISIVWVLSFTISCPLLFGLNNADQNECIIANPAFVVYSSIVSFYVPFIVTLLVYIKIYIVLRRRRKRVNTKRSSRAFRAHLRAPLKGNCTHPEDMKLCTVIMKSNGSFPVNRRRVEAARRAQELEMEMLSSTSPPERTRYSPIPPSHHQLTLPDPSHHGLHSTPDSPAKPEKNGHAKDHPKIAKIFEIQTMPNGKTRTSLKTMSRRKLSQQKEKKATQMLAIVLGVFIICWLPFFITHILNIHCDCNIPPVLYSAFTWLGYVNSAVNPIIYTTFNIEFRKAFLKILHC

[4] = molecular target: T1, D(2) dopamine receptor; experiment: Displacement of [3H]spiperone from human dopamine D2S receptor transfected in CHO cells after 1 hr by scintillation counting analysis; type: cell-based
[5] = molecular target: D(3) dopamine receptor (Homo sapiens, UniProt P35462); experiment: Displacement of [3H]spiperone from human dopamine D3 receptor transfected in CHO cells after 1 hr by scintillation counting analysis; type: cell-based
D(3) dopamine receptor, sequence (P35462 whole entry): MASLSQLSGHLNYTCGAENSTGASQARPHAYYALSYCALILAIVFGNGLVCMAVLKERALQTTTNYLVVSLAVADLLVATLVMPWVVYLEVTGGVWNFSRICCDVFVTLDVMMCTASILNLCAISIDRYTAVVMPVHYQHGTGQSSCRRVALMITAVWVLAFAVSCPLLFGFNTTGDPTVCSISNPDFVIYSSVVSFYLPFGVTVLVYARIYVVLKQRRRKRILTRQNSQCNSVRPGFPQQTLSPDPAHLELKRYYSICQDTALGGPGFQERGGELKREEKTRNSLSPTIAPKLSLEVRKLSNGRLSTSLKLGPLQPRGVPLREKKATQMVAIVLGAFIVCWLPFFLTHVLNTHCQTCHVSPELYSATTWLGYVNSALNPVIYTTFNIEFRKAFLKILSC

[6] = molecular target: T2, D(4) dopamine receptor (Homo sapiens, UniProt P21917); experiment: Displacement of [3H]spiperone from human dopamine D4.4 receptor transfected in CHO cells after 1 hr by scintillation counting analysis; type: cell-based
T2 sequence (P21917 whole entry): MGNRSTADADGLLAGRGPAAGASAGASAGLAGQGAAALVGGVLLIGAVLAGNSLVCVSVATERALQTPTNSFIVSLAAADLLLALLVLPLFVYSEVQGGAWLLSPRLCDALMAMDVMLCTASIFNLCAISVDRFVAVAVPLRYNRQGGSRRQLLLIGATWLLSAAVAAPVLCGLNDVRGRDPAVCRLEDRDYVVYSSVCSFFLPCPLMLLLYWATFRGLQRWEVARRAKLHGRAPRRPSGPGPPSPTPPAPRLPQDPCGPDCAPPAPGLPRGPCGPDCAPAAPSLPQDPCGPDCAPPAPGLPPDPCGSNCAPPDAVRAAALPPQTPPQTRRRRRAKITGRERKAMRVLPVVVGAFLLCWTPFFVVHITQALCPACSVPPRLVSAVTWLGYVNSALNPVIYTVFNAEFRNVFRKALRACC

[7] = Displacement of [3H]WAY100635 from poricne cerebral cortex 5-HT1A receptor by scintillation counting analysis; type: tissue-based, Sus scrofa
[8] = molecular target: 5-hydroxytryptamine receptor 2A (Homo sapiens, UniProt P28223); experiment: Displacement of [3H]ketanserin from human 5-HT2A receptor transfected in HEK293 cells by scintillation counting analysis; type: cell-based
5-hydroxytryptamine receptor 2A, sequence (P28223 whole entry): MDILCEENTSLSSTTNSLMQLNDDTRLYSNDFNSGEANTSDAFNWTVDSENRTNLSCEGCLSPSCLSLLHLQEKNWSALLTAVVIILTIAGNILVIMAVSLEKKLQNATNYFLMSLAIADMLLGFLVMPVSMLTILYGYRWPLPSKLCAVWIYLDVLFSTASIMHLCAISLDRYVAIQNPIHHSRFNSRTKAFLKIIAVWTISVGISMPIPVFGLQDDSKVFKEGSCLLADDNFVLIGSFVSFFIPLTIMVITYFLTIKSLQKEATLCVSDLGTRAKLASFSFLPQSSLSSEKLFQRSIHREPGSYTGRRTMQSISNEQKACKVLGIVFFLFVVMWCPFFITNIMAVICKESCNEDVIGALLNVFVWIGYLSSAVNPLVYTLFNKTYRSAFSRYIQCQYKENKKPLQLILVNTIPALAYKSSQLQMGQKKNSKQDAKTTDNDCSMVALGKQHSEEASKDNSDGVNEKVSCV

[9] = Displacement of [3H]prazosin from poricne cerebral cortex alpha1 adrenergic receptor by scintillation counting analysis; type: tissue-based, Sus scrofa
[10] = molecular target: T1, D(2) dopamine receptor; experiment: Intrinsic activity at human dopamine D2S receptor expressed in HEK293 cells co-transfected with Galpha0i assessed as [35S]GTPgammaS binding after 30 mins by [35S]GTPgammaS incorporation assay; type: functional, cell-based
[11] = molecular target: T1, D(2) dopamine receptor; experiment: Intrinsic activity at human dopamine D2S receptor expressed in HEK293 cells co-transfected with Galpha0i assessed as [35S]GTPgammaS binding after 30 mins by [35S]GTPgammaS incorporation assay relative to quinpirole; type: functional, cell-based
Procedure, shortened: (§1)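 HEK293 membranes cotransfected with D2L or D2S plus PTX-insensitive Gαo1; 30 μg/mL protein with compounds and 10 μM GDP preincubated 30 min, 37 °C; then 0.10 nM [35S]GTPγS for 30 min, 37 °C; GF/B filtration.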

[12] = molecular target: T1, D(2) dopamine receptor; experiment: Intrinsic activity at human dopamine D2S receptor expressed in HEK293 cells co-transfected with Galphai2 assessed as [35S]GTPgammaS binding after 30 mins by [35S]GTPgammaS incorporation assay; type: functional, cell-based
[13] = molecular target: T1, D(2) dopamine receptor; experiment: Intrinsic activity at human dopamine D2S receptor expressed in HEK293 cells co-transfected with Galphai2 assessed as [35S]GTPgammaS binding after 30 mins by [35S]GTPgammaS incorporation assay relative to quinpirole; type: functional, cell-based; conditions: in the assay text read “after 75 mins” for “after 30 mins”
Procedure, shortened: (§2)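 Membranes from HEK293 cells cotransfected with D2L or D2S and PTX-insensitive Gαi2; 30 μg/mL protein, 10 μM GDP and compounds preincubated 30 min at 37 °C, then 0.10 nM [35S]GTPγS added for 75 min at 37 °C; filtration.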

[14] = molecular target: T1, D(2) dopamine receptor; experiment: Intrinsic activity at human dopamine D2L receptor expressed in HEK293 cells co-transfected with Galpha0i assessed as [35S]GTPgammaS binding after 30 mins by [35S]GTPgammaS incorporation assay; type: functional, cell-based
[15] = molecular target: T1, D(2) dopamine receptor; experiment: Intrinsic activity at human dopamine D2L receptor expressed in HEK293 cells co-transfected with Galpha0i assessed as [35S]GTPgammaS binding after 30 mins by [35S]GTPgammaS incorporation assay relative to quinpirole; type: functional, cell-based; procedure, shortened: as §1
[16] = molecular target: T1, D(2) dopamine receptor; experiment: Intrinsic activity at human dopamine D2L receptor expressed in HEK293 cells co-transfected with Galphai2 assessed as [35S]GTPgammaS binding after 30 mins by [35S]GTPgammaS incorporation assay; type: functional, cell-based
[17] = molecular target: T1, D(2) dopamine receptor; experiment: Intrinsic activity at human dopamine D2L receptor expressed in HEK293 cells co-transfected with Galphai2 assessed as [35S]GTPgammaS binding after 30 mins by [35S]GTPgammaS incorporation assay relative to quinpirole; type: functional, cell-based; conditions: in the assay text read “after 75 mins” for “after 30 mins”; procedure, shortened: as §2
[18] = molecular target: T1, D(2) dopamine receptor; experiment: Agonist activity at ARMS2-PK2-tagged human dopamine D2S receptor expressed in HEK293 cells co-expressing (EA)-tagged beta arrestin fusion protein assessed as recruitment of beta-arrestin-2 after 5 hrs by chemiluminescence assay; type: cell-based
[19] = molecular target: T1, D(2) dopamine receptor; experiment: Agonist activity at ARMS2-PK2-tagged human dopamine D2S receptor expressed in HEK293 cells co-expressing (EA)-tagged beta arrestin fusion protein assessed as recruitment of beta-arrestin-2 after 5 hrs by chemiluminescence assay relative to quinpirole; type: cell-based
Procedure, shortened: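 Transient transfection of D2S (ProLink-tagged) into HEK293 cells stably expressing EA-tagged β-arrestin-2; 5000 cells seeded, 24 h.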

[20] = molecular target: D(1A) dopamine receptor (Sus scrofa) (UniProt P50130); experiment: Displacement of [3H]SCH23390 from porcine dopamine D1 receptor in striatal membranes after 1 hr by scintillation counting analysis
D(1A) dopamine receptor (Sus scrofa), sequence (P50130 whole entry, looked up): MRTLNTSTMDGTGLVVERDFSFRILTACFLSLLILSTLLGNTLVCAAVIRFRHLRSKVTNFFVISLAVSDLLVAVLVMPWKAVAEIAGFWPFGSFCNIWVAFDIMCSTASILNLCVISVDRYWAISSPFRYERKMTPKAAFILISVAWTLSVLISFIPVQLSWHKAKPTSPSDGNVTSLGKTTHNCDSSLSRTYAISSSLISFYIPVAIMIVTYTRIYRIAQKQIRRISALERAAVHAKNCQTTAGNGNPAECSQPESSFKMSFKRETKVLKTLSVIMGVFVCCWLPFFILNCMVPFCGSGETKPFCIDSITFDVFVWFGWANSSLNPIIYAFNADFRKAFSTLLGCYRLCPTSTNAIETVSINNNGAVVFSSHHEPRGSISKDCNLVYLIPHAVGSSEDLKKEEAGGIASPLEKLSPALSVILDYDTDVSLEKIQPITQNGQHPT

D(1A) dopamine receptor, sequence (P21728 whole entry): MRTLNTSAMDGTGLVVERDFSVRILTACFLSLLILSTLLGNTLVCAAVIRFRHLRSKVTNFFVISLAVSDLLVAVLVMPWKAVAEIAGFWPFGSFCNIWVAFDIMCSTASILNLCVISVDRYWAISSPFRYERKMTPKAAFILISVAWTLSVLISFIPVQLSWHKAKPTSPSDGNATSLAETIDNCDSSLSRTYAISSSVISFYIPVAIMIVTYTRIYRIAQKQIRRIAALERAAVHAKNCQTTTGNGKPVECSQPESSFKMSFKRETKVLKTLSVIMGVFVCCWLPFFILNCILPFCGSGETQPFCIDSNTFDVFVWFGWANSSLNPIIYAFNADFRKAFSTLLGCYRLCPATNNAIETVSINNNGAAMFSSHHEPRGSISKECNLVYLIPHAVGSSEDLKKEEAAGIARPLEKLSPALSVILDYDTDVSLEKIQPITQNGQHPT

For `C#CC1=CC[C@H](N(CCC)CCCCNC(=O)c2ccc(OCCCc3cn(CCCC)nn3)c(OC)c2)CO1`, the Ki [1] was 3900 nM, the Ki [2] was 48000 nM and the Ki [3] was 4.9 nM. For the same compound, the Ki [4] was 10 nM, the Ki [5] was 2.2 nM and the Ki [6] was 180 nM. The Ki [7] was 810 nM, the Ki [8] was 14000 nM and the Ki [9] was 860 nM. It also gave an EC50 [10] of 410 nM, an Emax [11] of 108% and an EC50 [12] of 2900 nM. For the same compound, the Emax [13] was 89%, the EC50 [14] was 90 nM and the Emax [15] was 88%. It also gave an EC50 [16] of 1900 nM, an Emax [17] of 84% and an EC50 [18] of 480 nM. For the same compound, the Emax [19] was 101%.

In the case of `C#CC1=CC[C@@H](N(CCC)CCCCNC(=O)c2ccc(-c3ccccc3)cc2)CC1`, the Ki [6] is reported as 30 nM, the Ki [7] is reported as 160 nM and the Ki [8] is reported as 9000 nM. The Ki [9] was 620 nM, the Emax [11] was 104% and the Emax [13] was 100%. For the same compound, the Emax [15] was 92%, the Emax [19] was 93% and the Ki [20] was 13000 nM.

Compound `CCCCn1cc(CCCOc2ccc(C(=O)NCCCCN(CCC)CCc3ccc(O)c4[nH]c(=O)ccc34)cc2OC)nn1` has a Ki [1] of 4600 nM, a Ki [2] of 25000 nM and a Ki [3] of 24 nM. The Ki [4] was 53 nM, the Ki [5] was 1.6 nM and the Ki [6] was 800 nM. The Ki [7] was 2800 nM, the Ki [8] was 3600 nM and the Ki [9] was 2400 nM. It also gave an EC50 [10] of 980 nM, an Emax [11] of 87% and an EC50 [12] of 1700 nM. The Emax [13] was 85%, the EC50 [14] was 3800 nM and the Emax [15] was 82%. For the same compound, the EC50 [16] was 7300 nM, the Emax [17] was 84% and the EC50 [18] was 140 nM. It also gave an Emax [19] of 86%.

In the case of `CCCCn1cc(CCCOc2ccc(C(=O)NCCCCN(CCC)[C@H]3CCc4c(O)cccc4C3)cc2OC)nn1`, the Ki [1] is reported as 2900 nM, the Ki [2] is reported as 700 nM and the Ki [3] is reported as 0.47 nM. It also gave a Ki [4] of 0.54 nM, a Ki [5] of 0.21 nM and a Ki [6] of 9.4 nM. It also gave a Ki [7] of 22 nM, a Ki [8] of 710 nM and a Ki [9] of 85 nM. It also gave an EC50 [10] of 2.1 nM, an Emax [11] of 110% and an EC50 [12] of 4 nM. For the same compound, the Emax [13] was 97%, the EC50 [14] was 3.1 nM and the Emax [15] was 90%. It also gave an EC50 [16] of 2.9 nM, an Emax [17] of 99% and an EC50 [18] of 1.4 nM. For the same compound, the Emax [19] was 94%.

With `CCCCn1cc(CCCOc2ccc(C(=O)NCCCCN(CCC)[C@@H]3CCc4c(O)cccc4C3)cc2OC)nn1` the Ki [1] was 23000 nM, the Ki [2] was 21000 nM and the Ki [3] was 18 nM. The Ki [4] was 30 nM, the Ki [5] was 1.2 nM and the Ki [6] was 290 nM. For the same compound, the Ki [7] was 200 nM, the Ki [8] was 1000 nM and the Ki [9] was 480 nM. It also gave an EC50 [10] of 830 nM, an Emax [11] of 27% and an Emax [13] of less than 5%. It also gave an EC50 [14] of 530 nM, an Emax [15] of 36% and an Emax [17] of less than 5%. The EC50 [18] was 30 nM and the Emax [19] was 56%.

For `C#CC1=CC[C@@H](N(CCC)CCCCNC(=O)c2ccc(OCCCc3cn(CCCC)nn3)c(OC)c2)CO1`, the Ki [1] was 2600 nM, the Ki [2] was 24000 nM and the Ki [3] was 1.6 nM. The Ki [4] was 2.9 nM, the Ki [5] was 0.63 nM and the Ki [6] was 30 nM. For the same compound, the Ki [7] was 130 nM, the Ki [8] was 8000 nM and the Ki [9] was 1000 nM. The EC50 [10] was 110 nM, the Emax [11] was 92% and the EC50 [12] was 660 nM. The Emax [13] was 94%, the EC50 [14] was 52 nM and the Emax [15] was 99%. It also gave an EC50 [16] of 28 nM, an Emax [17] of 61% and an EC50 [18] of 380 nM. For the same compound, the Emax [19] was 88%.

`C#CC1=CC[C@H](N(CCC)CCCCNC(=O)c2ccc(-c3ccccc3)cc2)CC1` gave a Ki [6] of 60 nM, a Ki [7] of 110 nM and a Ki [8] of 28000 nM. It also gave a Ki [9] of 1800 nM, an Emax [11] of 100% and an Emax [17] of 73%. It also gave an Emax [19] of 93% and a Ki [20] of 18000 nM.
